Experimental data as given in ChEMBL document CHEMBL4152330, “Arylamino containing hydroxamic acids as potent urease inhibitors for the treatment of Helicobacter pylori infection” (Eur J Med Chem, 2018).
Active and inactive are the calls of the source. The calls are words filed in the database; no cut-off is given here.

Key:
[1] = target: T1, Urease subunit alpha/Urease subunit beta (Helicobacter pylori (strain ATCC 700392 / 26695) (Campylobacterpylori), UniProt P69996); experiment: Inhibition of urease in Helicobacter pylori ATCC 43504 assessed as reduction in ammonia production preincubated for 1.5 hrs by indophenol method; format: protein-complex assay, Helicobacter pylori NCTC 11637 = CCUG 17874 = ATCC 43504
How it was run: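 Crude urease was prepared from H. pylori harvested from broth, PBS-washed, frozen at -80 °C, sonicated with protease inhibitors, centrifuged, desalted on Sephadex G-25 and stored in 50% glycerol at 4 °C. Enzyme (10 U) was preincubated with test compound for 1.5 h at room temperature. Ammonia production was read by the Weatherburn indophenol method.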

[2] = target: T1, Urease subunit alpha/Urease subunit beta; experiment: Inhibition of Helicobacter pylori ATCC 43504 urease assessed as reduction in ammonia production preincubated for 1.5 hrs under cell free condition by indophenol method; format: protein-complex assay, Helicobacter pylori NCTC 11637 = CCUG 17874 = ATCC 43504
How it was run: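 Crude urease from sonicated ATCC 43504 cells (grown microaerobically in Brucella broth with 10% sheep blood), desalted on Sephadex G-25 and stored in 50% glycerol at 4 °C. Enzyme (10U) pre-incubated with test compound 1.5 h at room temperature. Ammonia production read by Weatherburn indophenol method.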

[3] = target: T2, Urease subunit alpha/Urease subunit beta (Helicobacter pylori (strain ATCC 700392 / 26695) (Campylobacterpylori)) (UniProt P69996+P14916); experiment: Ratio of IC50 for Helicobacter pylori ATCC 43504 urease under cell free condition to IC50 for urease in intact Helicobacter pylori ATCC 43504; format: protein-complex assay; details: Helicobacter pylori NCTC 11637 = CCUG 17874 = ATCC 43504
How it was run: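 Cell-free arm: desalted crude H. pylori urease lysate (10 U) was preincubated with compound for 1.5 h at room temperature. Intact-cell arm: the same set-up with H. pylori cell suspension (4.0 × 10^7 CFU/mL) in place of the enzyme. Ammonia was measured by the indophenol method in both arms.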

[4] = target: T1, Urease subunit alpha/Urease subunit beta; experiment: Mixed type non-competitive inhibition of urease in Helicobacter pylori ATCC 43504 assessed as reduction in ammonia production preincubated for 1.5 hrs by indophenol method; format: protein-complex assay, Helicobacter pylori NCTC 11637 = CCUG 17874 = ATCC 43504
How it was run: (§1)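 Crude H. pylori ATCC 43504 urease with compound pre-incubated 1.5 h at room temperature, then ammonia production velocity measured by indophenol method across a urea concentration gradient at each fixed inhibitor concentration. V–[S] data fitted nonlinearly to assign inhibition type. Fitting constants plotted linearly against [I]; Ki and K'i taken from X-axis intercepts. Triplicate.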

[5] = target: T1, Urease subunit alpha/Urease subunit beta; experiment: Mixed type non-competitive inhibition of urease in Helicobacter pylori ATCC 43504 assessed as enzyme-substrate-inhibitor complex constant preincubated for 1.5 hrs by indophenol method; format: protein-complex assay, Helicobacter pylori NCTC 11637 = CCUG 17874 = ATCC 43504; how it was run: as §1
[6] = test system: Helicobacter pylori; experiment: Antibacterial activity against Helicobacter pylori ATCC 43504 infected in Kunming mouse assessed as reduction in gastric mucosa injury in mouse stomach at 32 mg/kg, po bid treated for 14 days by hematoxylin and eosin staining based assay; format: functional, organism-based; details: NCTC 11637 = CCUG 17874 = ATCC 43504
How it was run: (§2)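 KM mice (18–22 g) were pretreated with NaHCO3 and infected intragastrically with H. pylori (1 × 10^9 cfu/mL) daily for one week. After three weeks, groups (n=13) received compound in 0.5% CMC-Na intragastrically b.i.d. for 14 days. Part of each stomach was fixed in 4% paraformaldehyde, paraffin-embedded and cut at 3.0 µm to assess gastric mucosal lesions against an untreated infected model.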

[7] = test system: Helicobacter pylori; experiment: Antibacterial activity against Helicobacter pylori ATCC 43504 infected in Kunming mouse assessed as bacterial eradication at 32 mg/kg, po bid treated for 14 days relative to control; format: functional, NCTC 11637 = CCUG 17874 = ATCC 43504
How it was run: (§3)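 Mice (18–22 g) fasted 4 h, then given 0.2 mol/L NaHCO3 intragastrically. Fifteen min later they were inoculated intragastrically with H. pylori (1 × 10^9 cfu/mL), once daily for a week. Three weeks later mice were randomized (n=13/group). Compound in 0.5% CMC-Na was given intragastrically at 8:00 and 18:00 daily for 14 days. Eradication was compared with an untreated infected model group.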

[8] = target: T2, Urease subunit alpha/Urease subunit beta (Helicobacter pylori (strain ATCC 700392 / 26695) (Campylobacterpylori)); experiment: Potency index, ratio of AHA IC50 to compound IC50 for Helicobacter pylori ATCC 43504 urease assessed as reduction in ammonia production preincubated for 1.5 hrs under cell free condition by indophenol method; format: protein-complex assay; details: Helicobacter pylori NCTC 11637 = CCUG 17874 = ATCC 43504
[9] = Acute toxicity in po dosed Kunming mouse assessed as induction of mortality administered as single dose and measured after 14 days; format: organism-based; details: in vivo
How it was run: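 Male and female adult KM mice, 18–22 g, n=10 per group. Single intragastric dose of 500, 1000, 2000, 3000 or 5000 mg/kg in 0.5% CMC-Na, 200 μL per mouse; controls received vehicle alone. Mortality recorded over 14 days. LD50 estimated by probit analysis.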

[10] = test system: Helicobacter pylori; experiment: Antibacterial activity against Helicobacter pylori ATCC 43504 infected in Kunming mouse assessed as bacterial eradication at 64 mg/kg, po bid treated for 14 days relative to control; format: functional, NCTC 11637 = CCUG 17874 = ATCC 43504; how it was run: as §3
[11] = test system: Helicobacter pylori; experiment: Antibacterial activity against Helicobacter pylori ATCC 43504 infected in Kunming mouse assessed as bacterial eradication at 128 mg/kg, po bid treated for 14 days relative to control; format: functional, NCTC 11637 = CCUG 17874 = ATCC 43504; how it was run: as §3
[12] = test system: Helicobacter pylori; experiment: Antibacterial activity against Helicobacter pylori ATCC 43504 infected in Kunming mouse assessed as reduction in gastric mucosa injury in mouse stomach at 16 mg/kg, po bid treated for 14 days by hematoxylin and eosin staining based assay; format: functional, organism-based; details: NCTC 11637 = CCUG 17874 = ATCC 43504; how it was run: as §2
[13] = test system: Helicobacter pylori; experiment: Antibacterial activity against Helicobacter pylori ATCC 43504 infected in Kunming mouse assessed as bacterial eradication at 16 mg/kg, po bid treated for 14 days relative to control; format: functional, NCTC 11637 = CCUG 17874 = ATCC 43504; how it was run: as §3

T1 sequence (P69996 whole entry): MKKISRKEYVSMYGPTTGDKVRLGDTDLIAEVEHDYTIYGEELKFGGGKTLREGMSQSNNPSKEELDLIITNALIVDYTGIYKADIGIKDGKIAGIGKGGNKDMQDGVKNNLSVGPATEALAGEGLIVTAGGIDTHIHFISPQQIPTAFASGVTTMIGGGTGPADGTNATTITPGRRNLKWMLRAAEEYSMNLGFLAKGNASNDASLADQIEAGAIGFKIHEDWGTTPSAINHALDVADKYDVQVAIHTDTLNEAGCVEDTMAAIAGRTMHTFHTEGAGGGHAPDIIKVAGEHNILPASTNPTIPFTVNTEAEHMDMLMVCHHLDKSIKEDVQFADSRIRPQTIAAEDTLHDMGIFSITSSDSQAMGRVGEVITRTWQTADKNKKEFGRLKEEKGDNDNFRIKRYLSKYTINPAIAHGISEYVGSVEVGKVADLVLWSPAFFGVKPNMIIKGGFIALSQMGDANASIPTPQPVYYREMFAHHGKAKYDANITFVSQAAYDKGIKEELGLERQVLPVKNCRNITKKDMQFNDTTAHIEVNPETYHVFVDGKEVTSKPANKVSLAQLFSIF
T1 sequence (P14916 whole entry, further chain): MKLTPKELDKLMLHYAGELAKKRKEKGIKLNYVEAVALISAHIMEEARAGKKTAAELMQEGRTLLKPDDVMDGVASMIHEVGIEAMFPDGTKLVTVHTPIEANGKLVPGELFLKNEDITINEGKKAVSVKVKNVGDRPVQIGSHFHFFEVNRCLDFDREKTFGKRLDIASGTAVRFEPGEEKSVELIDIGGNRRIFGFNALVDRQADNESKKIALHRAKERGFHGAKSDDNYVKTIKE
T2 sequence (P14916 whole entry, looked up): as the sequence (P14916 whole entry, further chain) above
T2 sequence (P69996 whole entry, looked up): as the sequence (P69996 whole entry) above

SMILES	IC50 [2]	Ratio IC50 [3]	further results
O=C(CNc1cc(Cl)cc(Cl)c1)NO	130 nM	46 to 110	IC50 [1]: 16.9 µM; Ki [4]: 1660 nM; Ki [5]: 315 nM
O=C(CNc1ccc(F)cc1)NO	7410 nM	46 to 110	
O=C(CNc1ccccc1Cl)NO	58900 nM	46 to 110	
Cc1cc(C)cc(NCC(=O)NO)c1	2120 nM	46 to 110	
O=C(CNc1ccc(Cl)cc1Cl)NO	66100 nM	46 to 110	
O=C(CNc1c(Cl)cccc1Cl)NO	191000 nM	46 to 110	
O=C(CCNc1cccc([N+](=O)[O-])c1)NO	5100 nM	46 to 110	
O=C(CCNc1cc(Cl)ccc1Cl)NO	450 nM	46 to 110	IC50 [1]: 29.5 µM
O=C(CNc1cccc([N+](=O)[O-])c1)NO	8210 nM	46 to 110	
O=C(CNc1cccc(Cl)c1)NO	1150 nM	46 to 110	
COc1ccccc1NCCC(=O)NO	1640 nM	46 to 110	
O=C(CNc1ccccc1)NO	4670 nM	46 to 110	
O=C(CCNc1ccc(F)cc1)NO	180 nM	46 to 110	IC50 [1]: 17.9 µM
O=C(CNc1ccc(Cl)cc1)NO	2470 nM	46 to 110	
O=C(CCNc1ccccc1)NO	1220 nM	46 to 110	
COc1cc(NCC(=O)NO)cc(OC)c1	2280 nM	46 to 110	
CC(=O)NO [ACETOHYDROXAMIC ACID]		46 to 110	IC50 [1]: 172 µM; Activity [6]: Active; Activity [7]: 44.4%
O=C(CCNc1ccccc1[N+](=O)[O-])NO	10500 nM	46 to 110	
COc1cccc(NCC(=O)NO)c1	21800 nM	46 to 110	
O=C(CCNc1ccccc1Br)NO	130 nM	46 to 110	IC50 [1]: 14.5 µM
O=C(CNc1cccc(Cl)c1Cl)NO	14800 nM	46 to 110	

SMILES	IC50 [2]	Ratio IC50 [3]	further results
COc1ccc(NCC(=O)NO)cc1	69800 nM	46 to 110	
O=C(CNc1cccc(Br)c1)NO	860 nM	46 to 110	IC50 [1]: 48.1 µM; Ratio IC50 [8]: 2 to 24
O=C(CNc1cc(Cl)ccc1Cl)NO	1640 nM	46 to 110	
O=C(CCNc1ccccc1Cl)NO	55 nM	46 to 110	IC50 [1]: 5.91 µM; LD50 at 336 h [9]: 3350 mg/kg; Activity [6]: Active; Activity [7]: 84.6%; Activity [10]: 92.3%; Activity [11]: 100%
O=C(CCNc1cccc(Cl)c1Cl)NO	3830 nM	46 to 110	
COc1ccccc1NCC(=O)NO	152000 nM	46 to 110	
O=C(CCNc1ccc(Cl)cc1Cl)NO	18 nM	46 to 110	IC50 [1]: 0.14 µM; Ratio IC50 [8]: > 1500; Ki [4]: 442 nM; Ki [5]: 60.2 nM; LD50 at 336 h [9]: 3130 mg/kg; Activity [6]: Active; Activity [12]: Active; Activity [7]: 100%; Activity [10]: 100%; Activity [13]: 92.3%
O=C(CNc1ccc(Br)cc1)NO	2010 nM	46 to 110	Ratio IC50 [8]: 2 to 24
O=C(CNc1cc(F)cc(F)c1)NO	5110 nM	46 to 110	
O=C(CN1CCCc2ccccc21)NO	71100 nM	46 to 110	
O=C(CCNc1cc(F)cc(F)c1)NO	1520 nM	46 to 110	
O=C(CNc1ccccc1Br)NO	12300 nM	46 to 110	Ratio IC50 [8]: 2 to 24
Cc1ccc(NCC(=O)NO)cc1	3910 nM	46 to 110	
Cc1cc(C)cc(NCCC(=O)NO)c1	2930 nM	46 to 110	
O=C(CNc1ccc(Cl)c(Cl)c1)NO	760 nM	46 to 110	IC50 [1]: 41.6 µM
O=C(CCNc1ccc(Cl)c(Cl)c1)NO	710 nM	46 to 110	IC50 [1]: 38.9 µM
O=C(CCNc1ccc([N+](=O)[O-])cc1)NO	1230 nM	46 to 110	
O=C(CCNc1cc(Cl)cc(Cl)c1)NO	43 nM	46 to 110	IC50 [1]: 3.9 µM; Ki [4]: 1570 nM; Ki [5]: 153 nM; LD50 at 336 h [9]: 2980 mg/kg; Activity [6]: Active; Activity [7]: 92.3%; Activity [10]: 100%; Activity [11]: 100%
O=C(CCNc1c(Cl)cccc1Cl)NO	25000 nM	46 to 110	
O=C(CCN1CCCc2ccccc21)NO	21100 nM	46 to 110	
